Data: ChEMBL document CHEMBL1124112, “Indoline analogues of idazoxan: potent alpha 2-antagonists and alpha 1-agonists” (J Med Chem, 1988)

Columns and labels:
[1] = tested on: Adrenergic receptor alpha-1 (Rattus norvegicus); assay: […] towards alpha-1 adrenergic receptor determined as the dose required to produce a two fold shift of the cirazoline on diastolic blood pressure (in vitro); conditions: Artery
[2] = biological target: Adrenergic receptor alpha-2 (Rattus norvegicus) (UniProt P22086+P19328+P22909); assay: Antagonist potency towards alpha-2 adrenergic receptor determined as the dose required to produce a two fold shift of the dose-response curve to UK-14304 on the twitch response of the vas deferens (in vitro);AG- agonist; format: functional, tissue-based; conditions: filed as agonist
[3] = biological target: Adrenergic receptor alpha-1 (Rattus norvegicus) (UniProt P15823+P23944+P43140); assay: Agonism at alpha-1 adrenergic receptor, determined as the dose required to produce a two fold shift of the cirazoline on diastolic blood pressure.; format: functional, tissue-based; conditions: Artery
Rattus norvegicus [4] = assay: In vivo antagonist dose producing two fold shift of UK-14,304 in pithed rats. (prejunctional)
Rattus norvegicus [5] = assay: In vivo dose required to inhibit vas deferens contraction by 25% after pretreatment with prazosin in pithed rats. (prejunctional); format: functional
How it was run: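 Pithed rats pretreated with prazosin (1 mg/kg). Compound given iv in cumulative doses. ED25 is the dose (μg/kg) inhibiting vas deferens contraction by 25%. Separate groups of rats (n = 4-6).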

[6] = tested on: Adrenergic receptor alpha-2 (Rattus norvegicus); assay: Agonism at alpha-2 adrenergic receptor, determined as dose required to produce a two fold shift of the cumulative dose-response curve to UK-14304 on the twitch response in rat vas deferens.
[7] = biological target: T1, Adrenergic receptor alpha-2 (Rattus norvegicus, UniProt P22086+P19328+P22909); assay: Inhibition of saturable binding of [3H]idazoxan to alpha2-site in rat cerebral cortical membranes.; format: cell membranes, Membrane
T1 sequence (P22086 whole entry): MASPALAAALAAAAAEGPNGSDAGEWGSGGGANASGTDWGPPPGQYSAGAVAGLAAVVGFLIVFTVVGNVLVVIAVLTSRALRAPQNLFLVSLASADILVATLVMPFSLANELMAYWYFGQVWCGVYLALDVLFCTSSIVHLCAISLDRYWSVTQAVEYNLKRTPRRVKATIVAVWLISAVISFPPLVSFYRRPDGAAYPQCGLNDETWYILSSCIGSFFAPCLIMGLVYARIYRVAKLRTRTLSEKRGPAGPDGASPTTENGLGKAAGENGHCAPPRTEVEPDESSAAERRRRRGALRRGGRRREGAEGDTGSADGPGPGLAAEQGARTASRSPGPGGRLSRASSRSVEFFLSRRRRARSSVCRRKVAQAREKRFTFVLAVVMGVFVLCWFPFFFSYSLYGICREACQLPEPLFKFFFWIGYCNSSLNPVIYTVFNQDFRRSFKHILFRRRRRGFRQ
T1 sequence (P19328 whole entry): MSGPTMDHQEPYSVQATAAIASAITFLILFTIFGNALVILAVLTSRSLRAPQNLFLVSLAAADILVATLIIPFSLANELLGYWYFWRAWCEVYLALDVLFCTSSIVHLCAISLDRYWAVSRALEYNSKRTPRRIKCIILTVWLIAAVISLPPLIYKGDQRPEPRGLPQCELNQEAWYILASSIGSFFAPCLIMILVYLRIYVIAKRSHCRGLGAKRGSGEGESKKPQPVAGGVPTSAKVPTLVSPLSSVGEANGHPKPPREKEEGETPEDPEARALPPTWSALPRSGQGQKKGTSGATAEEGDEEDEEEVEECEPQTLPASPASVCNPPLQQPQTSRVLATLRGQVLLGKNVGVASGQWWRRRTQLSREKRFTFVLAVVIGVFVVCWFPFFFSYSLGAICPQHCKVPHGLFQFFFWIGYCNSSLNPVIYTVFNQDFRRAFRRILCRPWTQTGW
T1 sequence (P22909 whole entry): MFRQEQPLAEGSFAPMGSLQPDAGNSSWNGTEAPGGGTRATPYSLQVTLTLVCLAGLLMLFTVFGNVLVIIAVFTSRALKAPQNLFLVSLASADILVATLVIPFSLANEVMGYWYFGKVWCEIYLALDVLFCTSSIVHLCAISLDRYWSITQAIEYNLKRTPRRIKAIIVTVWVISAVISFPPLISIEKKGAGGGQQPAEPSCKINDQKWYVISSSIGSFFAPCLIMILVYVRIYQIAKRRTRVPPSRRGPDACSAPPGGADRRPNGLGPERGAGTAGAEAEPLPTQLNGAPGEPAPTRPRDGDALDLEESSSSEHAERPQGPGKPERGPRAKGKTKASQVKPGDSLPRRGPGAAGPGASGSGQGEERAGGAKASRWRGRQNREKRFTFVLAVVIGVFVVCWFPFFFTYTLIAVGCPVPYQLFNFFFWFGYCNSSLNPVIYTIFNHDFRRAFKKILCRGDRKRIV

Rattus norvegicus [8] = assay: In vivo ED40 is the raising diastolic blood pressure by 40 mm Hg in pithed rats. (postjunctional); format: functional; conditions: Artery
How it was run: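 Pithed rats, compound given iv in cumulative doses. ED40 is the dose (μg/kg) raising diastolic blood pressure by 40 mmHg. Separate groups of rats (n = 4-6).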

Rattus norvegicus [9] = assay: In vivo antagonist dose producing two fold shift of cirazoline in pithed rats. (postjunctional); format: functional
How it was run: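 Pithed rats, separate groups (n = 4-6). Cirazoline cumulative dose-response on diastolic blood pressure (postjunctional α1) was recorded with and without antagonist given iv. The antagonist dose (μg/kg, iv) giving a twofold rightward shift of the cirazoline curve was reported as DR2.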

Prejunctional antagonist potency [2]: Agonist
Prejunctional agonist potency [6]: 0.02
Ki [7]: 1.87 nM
SMILES: c1ccc(CN2c3ccccc3CC2C2=NCCN2)cc1 (centres undefined)
Postjunctional antagonist potency [1]: 120
Postjunctional agonist potency [3]: 0
DR2 (Rattus norvegicus [4]): 0.0087 mg/kg
ED25 (Rattus norvegicus [5]): 0.0095 mg/kg
ED40 (Rattus norvegicus [8]): 0.308 mg/kg
DR2 (Rattus norvegicus [9]): 0.0543 mg/kg
